Laboratory results published in ChEMBL document CHEMBL4052637, “Discovery and Characterization of R/S-N-3-Cyanophenyl-N'-(6-tert-butoxycarbonylamino-3,4-dihydro-2,2-dimethyl-2H-1-benzopyran-4-yl)urea, a New Histone Deacetylase Class III Inhibitor Exerting Antiproliferative Activity against Cancer Cell Lines” (J Med Chem, 2017).
The source made the active and inactive calls. No cut-off for these calls is given here.

How the values were obtained:
Hs 683 [1] = experiment: Induction of apoptosis in human Hs683 cells at 10 uM after 72 hrs by TUNEL method relative to control; format: functional
Hs 683 [2] = experiment: Cell cycle arrest in human Hs683 cells assessed as accumulation at G1 phase at IC50 after 24 to 48 hrs by propidium iodide staining-based flow cytometry; format: functional
How it was run: (§1)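 Cells were exposed to compound at the IC50 for each line from the 72 h MTT assay, or to a reference HDAC inhibitor at 2 μM. Cell cycle distribution was analyzed after 24 and 48 h. Results are mean ± SD of three independent experiments, with p values against control cells.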

SF-295 = experiment: Growth inhibition of human SF295 cells after 48 hrs by SRB assay; format: functional; details: SF-295, 48 h
IGROV-1 = experiment: Growth inhibition of human IGROV1 cells after 48 hrs by SRB assay; format: functional; details: IGROV-1, 48 h
SK-OV-3 = experiment: Growth inhibition of human SKOV3 cells after 48 hrs by SRB assay; format: functional; details: SK-OV-3, 48 h
LOX IMVI = experiment: Growth inhibition of human LOXIMVI cells after 48 hrs by SRB assay; format: functional
[3] = Induction of senescence in human U373 cells at 5 uM after 6 days by beta-galactosidase assay relative to control; format: functional, U-373MG ATCC
How it was run: (§2)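 Cells were kept 6 days in medium containing 5 μM compound or DMSO vehicle, then stained for senescence-associated β-galactosidase activity. Blue-stained cells were counted and expressed as a percentage of total cells counted. Two independent experiments.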

[4] = target: Polyamine deacetylase HDAC10 (Homo sapiens) (UniProt Q969S8); experiment: Inhibition of C-terminal His-tagged recombinant human HDAC10 expressed in baculovirus infected insect Sf9 cells at 0.1 to 100 uM using Fluor-de-Lys-SIRT1 as substrate after 15 mins by fluorescence assay
Chain of Polyamine deacetylase HDAC10 (Homo sapiens) (Q969S8 whole entry): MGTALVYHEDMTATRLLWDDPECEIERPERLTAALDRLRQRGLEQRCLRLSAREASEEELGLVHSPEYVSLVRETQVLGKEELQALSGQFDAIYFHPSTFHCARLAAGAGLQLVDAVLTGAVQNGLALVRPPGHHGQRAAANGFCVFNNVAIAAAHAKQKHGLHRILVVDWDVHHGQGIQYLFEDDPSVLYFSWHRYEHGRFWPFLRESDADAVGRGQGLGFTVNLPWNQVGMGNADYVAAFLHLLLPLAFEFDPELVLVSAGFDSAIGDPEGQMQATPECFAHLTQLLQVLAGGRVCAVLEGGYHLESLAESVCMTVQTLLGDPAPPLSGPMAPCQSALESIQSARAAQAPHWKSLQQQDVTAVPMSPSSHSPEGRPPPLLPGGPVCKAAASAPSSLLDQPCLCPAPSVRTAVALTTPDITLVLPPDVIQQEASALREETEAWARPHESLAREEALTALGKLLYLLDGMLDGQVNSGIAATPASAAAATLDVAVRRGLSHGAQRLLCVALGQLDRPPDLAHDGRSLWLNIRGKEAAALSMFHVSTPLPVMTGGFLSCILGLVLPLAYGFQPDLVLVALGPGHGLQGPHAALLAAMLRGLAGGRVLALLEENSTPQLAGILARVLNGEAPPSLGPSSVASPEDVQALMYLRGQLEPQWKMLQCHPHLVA

SF-268 = experiment: Growth inhibition of human SF268 cells after 48 hrs by SRB assay; format: functional; details: SF-268, 48 h
Hs 683 [5] = experiment: Antiproliferative activity against human Hs683 cells transfected with SIRT1/2 siRNA at IC50 for MTT assay after 72 hrs by time-lapse videomicroscopy; format: functional, cell-based
TK-10 = experiment: Growth inhibition of human TK10 cells after 48 hrs by SRB assay; format: functional; details: TK-10, 48 h
SN12C = experiment: Growth inhibition of human SN12C cells after 48 hrs by SRB assay; format: functional
A2780cis = experiment: Antiproliferative activity against human A2780cis cells after 72 hrs by MTT assay; format: functional, cell-based
How it was run: (§3)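 MTT assay: cells in RPMI 1640 with 10% heat-inactivated FCS at 37 °C and 5% CO2 were seeded 24 h before treatment. They were exposed 72 h to compound at 0.01–100 μM, with DMSO as solvent.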

[6] = target: Histone deacetylase 8 (Homo sapiens) (UniProt Q9BY41); experiment: Inhibition of recombinant human HDAC8 expressed in Escherichia coli at 0.1 to 100 uM using Fluor-de-Lys-HDAC8 as substrate after 15 mins by fluorescence assay
Chain of Histone deacetylase 8 (Homo sapiens) (Q9BY41 whole entry): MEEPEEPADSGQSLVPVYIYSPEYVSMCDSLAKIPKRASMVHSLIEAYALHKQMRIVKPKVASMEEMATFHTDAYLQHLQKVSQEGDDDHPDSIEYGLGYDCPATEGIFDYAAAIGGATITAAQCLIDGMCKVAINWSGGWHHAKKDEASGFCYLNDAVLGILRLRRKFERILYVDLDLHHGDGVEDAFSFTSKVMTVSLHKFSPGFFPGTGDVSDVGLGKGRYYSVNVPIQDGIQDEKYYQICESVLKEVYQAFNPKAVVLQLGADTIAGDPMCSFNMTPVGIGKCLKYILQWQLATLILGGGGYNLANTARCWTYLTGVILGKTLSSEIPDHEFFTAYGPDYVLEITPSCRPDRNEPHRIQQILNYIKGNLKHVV

HCT-116 [7] = experiment: Growth inhibition of human HCT116 cells after 48 hrs by SRB assay; format: functional; details: HCT-116, 48 h
[8] = target: T1, NAD-dependent protein deacetylase sirtuin-2 (Homo sapiens) (UniProt Q8IXJ6); experiment: Inhibition of SIRT2 in human Hs683 cells assessed as increase of alpha-tubulin acetylation at 1 uM after 8 hrs by Western blotting method relative to control; format: cell-based
T1 sequence (whole entry): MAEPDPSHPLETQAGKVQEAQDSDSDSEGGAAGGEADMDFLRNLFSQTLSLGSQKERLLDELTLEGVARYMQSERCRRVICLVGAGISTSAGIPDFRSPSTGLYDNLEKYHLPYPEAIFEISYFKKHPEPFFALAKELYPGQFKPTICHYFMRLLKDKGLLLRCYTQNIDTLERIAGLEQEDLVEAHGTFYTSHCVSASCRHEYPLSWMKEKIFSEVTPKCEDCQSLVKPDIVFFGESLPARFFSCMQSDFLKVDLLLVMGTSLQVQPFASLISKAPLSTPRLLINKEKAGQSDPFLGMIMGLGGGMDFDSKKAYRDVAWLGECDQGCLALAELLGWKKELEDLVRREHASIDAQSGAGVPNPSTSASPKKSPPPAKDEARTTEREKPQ

HCT-116 [9] = experiment: Antiproliferative activity against p53 knock out human HCT116 cells after 72 hrs by MTT assay; format: functional, cell-based; how it was run: as §3
OVCAR-5 = experiment: Growth inhibition of human OVCAR5 cells after 48 hrs by SRB assay; format: functional; details: OVCAR-5, 48 h
SW1573/2R120 = experiment: Antiproliferative activity against human SW1573/2R120 cells overexpressing ABCC1/LRP after 72 hrs by MTT assay; format: functional, cell-based; how it was run: as §3
SW1573 = experiment: Antiproliferative activity against human SW1573 cells after 72 hrs by MTT assay; format: functional, cell-based; how it was run: as §3
Hs 683 [10] = experiment: Potency index, ratio of EX-527 IC50 to test compound IC50 for human Hs683 cells; format: functional
[11] = target: Protein deacetylase HDAC6 (Homo sapiens) (UniProt Q9UBN7); experiment: Inhibition of His-tagged recombinant human HDAC6 expressed in baculovirus infected insect cells at 0.1 to 100 uM using Fluor-de-Lys-SIRT1 as substrate after 15 mins by fluorescence assay
Chain of Protein deacetylase HDAC6 (Homo sapiens) (Q9UBN7 whole entry): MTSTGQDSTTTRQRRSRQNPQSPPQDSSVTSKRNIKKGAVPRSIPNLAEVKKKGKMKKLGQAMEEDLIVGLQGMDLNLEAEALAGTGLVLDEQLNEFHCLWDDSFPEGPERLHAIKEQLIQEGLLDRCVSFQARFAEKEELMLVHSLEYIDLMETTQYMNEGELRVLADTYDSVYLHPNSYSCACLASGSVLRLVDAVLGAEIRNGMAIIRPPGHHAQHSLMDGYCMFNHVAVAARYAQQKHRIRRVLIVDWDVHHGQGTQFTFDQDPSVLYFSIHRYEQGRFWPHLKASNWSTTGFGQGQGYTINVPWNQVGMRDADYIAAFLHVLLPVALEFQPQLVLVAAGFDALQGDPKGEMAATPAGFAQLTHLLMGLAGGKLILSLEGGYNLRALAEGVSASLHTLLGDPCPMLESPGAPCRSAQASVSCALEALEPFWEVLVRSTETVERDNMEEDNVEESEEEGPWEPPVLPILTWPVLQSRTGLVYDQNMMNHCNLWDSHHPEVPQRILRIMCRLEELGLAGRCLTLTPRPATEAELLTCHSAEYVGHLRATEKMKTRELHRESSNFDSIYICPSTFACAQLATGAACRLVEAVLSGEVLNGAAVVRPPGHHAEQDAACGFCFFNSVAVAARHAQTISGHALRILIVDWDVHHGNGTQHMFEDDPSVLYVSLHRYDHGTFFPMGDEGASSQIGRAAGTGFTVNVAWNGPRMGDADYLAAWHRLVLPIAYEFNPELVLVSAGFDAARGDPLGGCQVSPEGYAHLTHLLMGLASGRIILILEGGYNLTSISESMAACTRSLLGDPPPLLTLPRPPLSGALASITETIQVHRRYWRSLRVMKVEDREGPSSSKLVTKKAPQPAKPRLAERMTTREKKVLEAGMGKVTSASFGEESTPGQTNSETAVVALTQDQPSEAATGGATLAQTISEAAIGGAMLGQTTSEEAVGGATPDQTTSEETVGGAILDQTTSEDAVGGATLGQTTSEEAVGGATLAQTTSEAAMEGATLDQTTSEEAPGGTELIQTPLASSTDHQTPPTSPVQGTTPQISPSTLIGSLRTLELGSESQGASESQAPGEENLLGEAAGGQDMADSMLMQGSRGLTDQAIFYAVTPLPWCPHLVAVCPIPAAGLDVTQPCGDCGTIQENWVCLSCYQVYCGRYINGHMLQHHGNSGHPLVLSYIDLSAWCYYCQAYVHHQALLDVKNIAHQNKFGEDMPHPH

U-373MG ATCC [12] = experiment: Antiproliferative activity against human U373 cells transfected with SIRT1/2 siRNA at IC50 for MTT assay after 72 hrs by time-lapse videomicroscopy; format: functional, cell-based
Hs 683 [13] = experiment: Potency index, ratio of AGK2 IC50 to test compound IC50 for human Hs683 cells; format: functional
A549 = experiment: Growth inhibition of human A549 cells after 48 hrs by SRB assay; format: functional; details: A549, 48 h
MDA-MB-468 = experiment: Growth inhibition of human MDA-MB-468 cells after 48 hrs by SRB assay; format: functional; details: MDA-MB-468, 48 h
Hs 683 [14] = experiment: Induction of senescence in human Hs683 cells at 5 uM after 6 days by beta-galactosidase assay (reference value: 0.2%); format: functional; how it was run: as §2
U-373MG ATCC [15] = experiment: Inhibition of spheroid forming capacity of human U373 cells assessed as decrease in volume of multicellular tumor spheroids at 5 to 10 uM treated for 24 hrs measured after 96 hrs by bright field microscopic method; format: functional, cell-based
How it was run: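 Spheroids formed from 1 × 10^3 cells in 25 μL. Cells were pretreated 24 h with compound then left untreated 96 h, or untreated spheroids were cultured 96 h with compound. Surface measured from bright-field images; volume in voxels from 3D plots after image segmentation. Mean ± SD of three independent experiments.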

NCI-H522 = experiment: Growth inhibition of human NCI-H522 cells after 48 hrs by SRB assay; format: functional; details: NCI-H522, 48 h
SW-620 = experiment: Growth inhibition of human SW620 cells after 48 hrs by SRB assay; format: functional; details: SW-620, 48 h
U-373MG ATCC [16] = experiment: Cell cycle arrest in human U373 cells assessed as accumulation at G1 phase at IC50 after 24 to 48 hrs by propidium iodide staining-based flow cytometry; format: functional; how it was run: as §1
HOP-92 = experiment: Growth inhibition of human HOP92 cells after 48 hrs by SRB assay; format: functional; details: HOP-92, 48 h

## CC(C)(C)OC(=O)Nc1ccc2c(c1)C(NC(=O)Nc1cccc(C#N)c1)CC(C)(C)O2 (configuration not stated)
Hs 683 [1]
  Activity: 25%
Hs 683 [2]
  Activity: Active
SF-295
  GI50: 2.29 µM
IGROV-1
  GI50: 6.31 µM
SK-OV-3
  GI50: 9.12 µM
LOX IMVI
  GI50: 1.62 µM
[3]
  Activity: 18.2%
[4]
  inhibition: inactive
SF-268
  GI50: 5.01 µM
Hs 683 [5]
  Activity: Active
TK-10
  GI50: 5.5 µM
SN12C
  GI50: 5.5 µM
A2780cis
  Activity: Active
[6]
  inhibition: inactive
HCT-116 [7]
  GI50: 1.74 µM
[8]
  fold change (FC): 1.3
HCT-116 [9]
  Activity: Active
OVCAR-5
  GI50: 33.9 µM
SW1573/2R120
  Activity: Active
SW1573
  Activity: Active
Hs 683 [10]
  Ratio IC50: 20
[11]
  inhibition: inactive
U-373MG ATCC [12]
  Activity: Active
Hs 683 [13]
  Ratio IC50: 6 - 14
A549
  GI50: 2.75 µM
MDA-MB-468
  GI50: 0.269 µM
Hs 683 [14]
  Activity: 0.5%
U-373MG ATCC [15]
  inhibition: Active
NCI-H522
  GI50: 3.24 µM
SW-620
  GI50: 3.8 µM
U-373MG ATCC [16]
  Activity: Active
HOP-92
  GI50: 0.776 µM
